The subject of data set [1] is Staphylococcus aureus. As to the kind of experiment: Antibacterial activity against Staphylococcus aureus KCTC 1621 assessed as growth inhibition at 50 ug/ml preincubated with trypsin for 1 hr followed by 18 to 20 hrs incubation in bacterial culture by broth microdilution method. The format is functional, organism-based. The procedure, abridged: (§1)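 Peptides are pretreated with trypsin, then residual antibacterial activity is measured by broth microdilution. Remaining intact peptide at each degradation time is followed separately by analytical RP-HPLC after trypsin treatment.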

The test system of data set [2] is Escherichia coli. As to the kind of experiment: Antibacterial activity against Escherichia coli KCTC 1682 assessed as growth inhibition at 50 ug/ml preincubated with trypsin for 1 hr followed by 18 to 20 hrs incubation in bacterial culture by broth microdilution method. The format is functional, organism-based. Summed up:
as §1

Data set [3] has as its system Staphylococcus aureus. As to the kind of experiment: Antibacterial activity against methicillin-resistant Staphylococcus aureus CCARM 3095 assessed as growth inhibition after 18 to 20 hrs by broth microdilution method. The format is functional.
Data set [4] has as its system Staphylococcus aureus. As to the kind of experiment: Antibacterial activity against methicillin-resistant Staphylococcus aureus CCARM 3090 assessed as growth inhibition after 18 to 20 hrs by broth microdilution method. The format is functional.
A short description of data set [5]: Hemolytic activity in human RBC after 1 hr. The conditions noted are these: erythrocyte. The format is ADME, cell-based. The procedure, abridged:
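Human erythrocytes are exposed to peptide, and HC10 is taken as the peptide concentration producing 10% hemolysis. If no hemolysis is detected at the top concentration tested, twice that maximum is used for the therapeutic index.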

For data set [6], the system named is Staphylococcus aureus. As to the kind of experiment: Antibacterial activity against methicillin-resistant Staphylococcus aureus CCARM 3089 assessed as growth inhibition after 18 to 20 hrs by broth microdilution method. The format is functional.
The test system of data set [7] is Staphylococcus aureus. As to the kind of experiment: Antibacterial activity against Staphylococcus aureus KCTC 1621 assessed as growth inhibition after 18 to 20 hrs by broth microdilution method. The format is functional. The procedure, abridged: (§2)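 MIC by broth microdilution against a four-strain panel: E. coli and P. aeruginosa (Gram-negative), S. epidermidis and S. aureus (Gram-positive). Values are given in mass and molar units. Where no activity occurs at the top concentration, twice that maximum is used in the geometric-mean MIC calculation.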

In data set [8] the test system is Staphylococcus epidermidis. As to the kind of experiment: Antibacterial activity against Staphylococcus epidermidis KCTC 1917 assessed as growth inhibition after 18 to 20 hrs by broth microdilution method. The format is functional. Summed up:
as §2

The test system of the next data set is Pseudomonas aeruginosa. Description: Antibacterial activity against Pseudomonas aeruginosa KCTC 1637 assessed as growth inhibition after 18 to 20 hrs by broth microdilution method. The format is functional. The procedure, abridged:
as §2

Data set [9] deals with Escherichia coli. Description: Antibacterial activity against Escherichia coli KCTC 1682 assessed as growth inhibition after 18 to 20 hrs by broth microdilution method. The format is functional. The procedure, abridged: as §2
Data set [10] relates to Staphylococcus aureus. As to the kind of experiment: Antibacterial activity against Staphylococcus aureus KCTC 1621 assessed as obvious disruption of cellular structure at 10 X MIC after 1 hr by transmission electron microscopic analysis. The format is functional, organism-based. The procedure, abridged:
(§3)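 Peptide-treated E. coli and S. aureus are negatively stained and examined by transmission electron microscopy for cell rupture and release of internal material. Comparisons are made with untreated cells, with LL-37 as a positive lysis control.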

The test system of data set [11] is Escherichia coli. As to the kind of experiment: Antibacterial activity against Escherichia coli KCTC 1682 assessed as obvious disruption of cellular structure at 10 X MIC after 1 hr by transmission electron microscopic analysis. The format is functional, organism-based. Summed up: as §3

In brackets after ≈: the same amount, converted by molar mass. Activity calls are given as the source filed them. The calls are words filed in the database; no cut-off is given here. Where a SMILES comes first, the peptide text is derived from it.

For `N=C(N)NCCC[C@H](NC(=O)[C@@H](N)CCCNC(=N)N)C(=O)N[C@@H](Cc1c[n+](CCCC2CCCCC2)cn1CCCC1CCCCC1)C(N)=O`, the “growth inhibition (GI)” value in the data set with Staphylococcus aureus [1] and with Escherichia coli [2] was “Active” throughout. Besides, the MIC in the data set on Staphylococcus aureus [3] amounted to 5.6 µM; in the data set with Staphylococcus aureus [4], 11.2 µM; with Staphylococcus aureus [6] it was 5.6 µM; in the data set with Staphylococcus aureus [7] it was 5.6 µM; in data set [8], 5.6 µM; in the data set on Pseudomonas aeruginosa, 11.2 µM. In the data set on Escherichia coli [9], the MIC worked out at 5.6 µM. The HC10 in [5] was above 358 µM.
Regarding `NC(=O)[C@H](CCCN=C(N)N)NC(=O)[C@H](Cc1c[nH]c2ccccc12)NC(=O)[C@@H](N)CCCN=C(N)N` (H-Arg-Trp-Arg-NH2), in [5], the HC10 was above 495.8 µM. For the same compound, the MIC (in the data set with Staphylococcus aureus [7]; in data set [8]; in the data set on Pseudomonas aeruginosa; in the data set with Escherichia coli [9]) was above 124 µM in each case.
Consider `CC[C@H](C)[C@H](NC(=O)CN)C(=O)NCC(=O)N[C@@H](C)C(=O)N[C@H](C(=O)N[C@@H](CC(C)C)C(=O)N[C@@H](CCCCN)C(=O)N[C@H](C(=O)N[C@@H](CC(C)C)C(=O)N[C@H](C(=O)N[C@H](C(=O)NCC(=O)N[C@@H](CC(C)C)C(=O)N1CCC[C@H]1C(=O)N[C@@H](C)C(=O)N[C@@H](CC(C)C)C(=O)N[C@H](C(=O)N[C@@H](CO)C(=O)N[C@@H](Cc1c[nH]c2ccccc12)C(=O)N[C@H](C(=O)N[C@@H](CCCCN)C(=O)N[C@@H](CCCNC(=N)N)C(=O)N[C@@H](CCCCN)C(=O)N[C@@H](CCCNC(=N)N)C(=O)N[C@@H](CCC(N)=O)C(=O)N[C@@H](CCC(N)=O)C(N)=O)[C@@H](C)CC)[C@@H](C)CC)[C@@H](C)O)[C@@H](C)O)C(C)C)C(C)C`, for which the “growth inhibition (GI)” value in the data set on Staphylococcus aureus [1] and with Escherichia coli [2] was “inactive” throughout.
Take `N=C(N)NCCC[C@H](NC(=O)[C@H](Cc1cncn1CCCC1CCCCC1)NC(=O)[C@@H](N)CCCNC(=N)N)C(N)=O`: the “growth inhibition (GI)” value in the data set on Staphylococcus aureus [1] and in the data set on Escherichia coli [2] was “inactive” throughout. In addition, the MIC is 54.1 µM (≈ 32 µg/mL) in the data set on Staphylococcus aureus [3]; above 54.1 µM with Staphylococcus aureus [4]; 54.1 µM (≈ 32 µg/mL) in the data set with Staphylococcus aureus [6]; 13.5 µM (≈ 7.98 µg/mL) in the data set on Staphylococcus aureus [7]; 13.5 µM (≈ 7.98 µg/mL) in data set [8]; 108 µM (≈ 63.9 µg/mL) in the data set on Pseudomonas aeruginosa. In addition, the MIC with Escherichia coli [9] is 108 µM (≈ 63.9 µg/mL). Further, in data set [5], the HC10 is above 432.9 µM.
Take `N=C(N)NCCC[C@H](NC(=O)[C@H](Cc1c[n+](CCCC2CCCCC2)cn1CCCC1CCCCC1)NC(=O)[C@@H](N)CCCNC(=N)N)C(N)=O`: the result with Staphylococcus aureus [10] and in the data set on Escherichia coli [11] was Active. For the same compound, the “growth inhibition (GI)” value in the data set with Staphylococcus aureus [1] and with Escherichia coli [2] was “Active” each time. The MIC worked out at 5.2 µM in the data set on Staphylococcus aureus [3]; 5.2 µM in the data set with Staphylococcus aureus [4]; 5.2 µM in the data set on Staphylococcus aureus [6]; 5.6 µM with Staphylococcus aureus [7]; 5.6 µM in data set [8]; 11.2 µM in the data set with Pseudomonas aeruginosa. For the same compound, the MIC in the data set with Escherichia coli [9] was 5.6 µM. Besides, the HC10 in data set [5] was above 357.8 µM.
In [5], `N=C(N)NCCC[C@H](NC(=O)[C@H](Cc1c[nH]c2ccccc12)NC(=O)[C@H](CCCNC(=N)N)NC(=O)[C@@H](N)Cc1c[nH]c2ccccc12)C(N)=O` (H-WRWR-NH2) registered an HC10 above 364.5 µM.
For the compound `CC[C@H](C)[C@H](NC(=O)[C@H](CCCCN)NC(=O)[C@H](CCC(=O)O)NC(=O)[C@H](CCCCN)NC(=O)[C@H](CO)NC(=O)[C@H](CCCCN)NC(=O)[C@H](CCCNC(=N)N)NC(=O)[C@H](Cc1ccccc1)NC(=O)[C@H](Cc1ccccc1)NC(=O)[C@H](CC(=O)O)NC(=O)CNC(=O)[C@H](CC(C)C)NC(=O)[C@@H](N)CC(C)C)C(=O)NCC(=O)N[C@@H](CCCCN)C(=O)N[C@@H](CCC(=O)O)C(=O)N[C@@H](Cc1ccccc1)C(=O)N[C@@H](CCCCN)C(=O)N[C@@H](CCCNC(=N)N)C(=O)N[C@H](C(=O)N[C@H](C(=O)N[C@@H](CCC(N)=O)C(=O)N[C@@H](CCCNC(=N)N)C(=O)N[C@H](C(=O)N[C@@H](CCCCN)C(=O)N[C@@H](CC(=O)O)C(=O)N[C@@H](Cc1ccccc1)C(=O)N[C@@H](CC(C)C)C(=O)N[C@@H](CCCNC(=N)N)C(=O)N[C@@H](CC(N)=O)C(=O)N[C@@H](CC(C)C)C(=O)N[C@H](C(=O)N1CCC[C@H]1C(=O)N[C@@H](CCCNC(=N)N)C(=O)N[C@H](C(=O)N[C@@H](CCC(=O)O)C(=O)N[C@@H](CO)C(=O)O)[C@@H](C)O)C(C)C)[C@@H](C)CC)C(C)C)[C@@H](C)CC` [CATHELICIDIN], the outcome with Staphylococcus aureus [10] and in the data set with Escherichia coli [11] was Active. In addition, the MIC was above 7.1 µM in the data set on Staphylococcus aureus [3]; above 7.1 µM in the data set with Staphylococcus aureus [4]; above 7.1 µM with Staphylococcus aureus [6]; 3.6 µM (≈ 16.2 µg/mL) in the data set with Staphylococcus aureus [7]; 14.2 µM (≈ 63.8 µg/mL) in [8]; 7.1 µM (≈ 31.9 µg/mL) in the data set with Pseudomonas aeruginosa. In addition, the MIC in the data set on Escherichia coli [9] is 7.1 µM (≈ 31.9 µg/mL). The compound further came in with an HC10 in data set [5] of 36.7 µM.
As for `NC(=O)[C@H](CCCN=C(N)N)NC(=O)[C@H](Cc1c[nH]c2ccccc12)NC(=O)[C@H](CCCN=C(N)N)NC(=O)[C@@H](N)Cc1c[nH]c2ccccc12` (H-WRWR-NH2), the MIC came to 45.6 µM (≈ 32 µg/mL) in the data set with Staphylococcus aureus [7], 11.4 µM (≈ 8 µg/mL) in data set [8], 45.6 µM (≈ 32 µg/mL) in the data set with Pseudomonas aeruginosa and 45.6 µM (≈ 32 µg/mL) in the data set on Escherichia coli [9].
Take `N=C(N)NCCC[C@H](NC(=O)[C@@H](N)Cc1c[n+](CCCC2CCCCC2)cn1CCCC1CCCCC1)C(N)=O`: the “growth inhibition (GI)” value with Staphylococcus aureus [1] and in the data set on Escherichia coli [2] was “Active” each time. The MIC in the data set with Staphylococcus aureus [3] is 14.3 µM; with Staphylococcus aureus [4], 28.6 µM; with Staphylococcus aureus [6], 14.3 µM; in the data set with Staphylococcus aureus [7] it was 14.3 µM; in [8], 14.3 µM; in the data set on Pseudomonas aeruginosa, 57.2 µM. The MIC in the data set with Escherichia coli [9] is above 114 µM. Further, the HC10 in [5] was above 457.6 µM.
Take H-WRWRWR-NH2 [listing 1 of 2 here]: the HC10 in data set [5] is above 245.2 µM.
In the case of `N=C(N)NCCC[C@H](NC(=O)[C@H](CCCNC(=N)N)NC(=O)[C@@H](N)Cc1c[n+](CCCC2CCCCC2)cn1CCCC1CCCCC1)C(N)=O`, the result in the data set with Staphylococcus aureus [10] and in the data set with Escherichia coli [11] was Active. The “growth inhibition (GI)” value in the data set with Staphylococcus aureus [1] and in the data set with Escherichia coli [2] was “Active” each time. Besides, the MIC amounted to 5.6 µM with Staphylococcus aureus [3]; 5.6 µM in the data set on Staphylococcus aureus [4]; 5.6 µM in the data set with Staphylococcus aureus [6]; 2.8 µM in the data set with Staphylococcus aureus [7]; 2.8 µM in [8]; 11.2 µM in the data set with Pseudomonas aeruginosa. Moreover, in the data set on Escherichia coli [9], the MIC was found to be 5.6 µM. The compound further showed an HC10 in data set [5] above 357.7 µM.
With H-WRWRWR-NH2 [listing 2 of 2 here], the MIC in the data set on Staphylococcus aureus [7] came to 7.7 µM; in data set [8] it was 7.7 µM; with Pseudomonas aeruginosa, 15.3 µM; in the data set on Escherichia coli [9], 3.8 µM.

Source of the values: ChEMBL document CHEMBL2406980, “Non hemolytic short peptidomimetics as a new class of potent and broad-spectrum antimicrobial agents” (Bioorg Med Chem Lett, 2013).
